Reference: ChEMBL document CHEMBL5647697, “Akt inhibition synergizes with polycomb repressive complex 2 inhibition in the treatment of multiple myeloma” (2019)
Active and inactive are the calls of the source. The calls are words filed in the database; no cut-off is given here.

Experiments:
[1] = test system: OPM-2/BTZ; experiment: Downregulation of EZH2 mRNA expression in human OPM-2/BTZ cells at 3 micromol/L after 24 hrs by qRT-PCR analysis; assay type: functional, cell-based; details: dose 3.0 µmol/L
[2] = test system: MM1.S; experiment: Downregulation of EZH2 protein expression in human MM1.S cells at 0.3 to 5 micromol/L for 6 to 48 hrs by Western blot analysis; assay type: functional, cell-based; details: dose 0.3-5 µmol/L, time 6-48 hrs
Outline: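 MM.1S and H929 cells exposed to TAS-117 at the indicated doses for 48 h, or to 5 μmol/L for the indicated times. Immunoblot with GAPDH, Akt and H3 as loading controls; EZH2 quantified relative to GAPDH.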

[3] = test system: OPM-2/BTZ; experiment: Downregulation of EZH2 protein expression in human OPM-2/BTZ cells at 0.3 to 5 micromol/L for 6 to 48 hrs by Western blot analysis; assay type: functional, cell-based; details: dose 0.3-5 µmol/L, time 6-48 hrs
[4] = test system: NCI-H929; experiment: Upregulation of H3K27me3 protein expression in human NCI-H929 cells at 0.3 to 5 micromol/L for 6 to 48 hrs by Western blot analysis; assay type: functional, cell-based; details: dose 0.3-5 µmol/L, time 6-48 hrs
Outline: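 H3K27me3 was detected by immunoblot in MM.1S and H929 cells. Cells were given graded TAS-117 for 48 h, or 5 μmol/L for the indicated times. Signal is quantified relative to the H3 loading control.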

[5] = test system: OPM-2/BTZ; experiment: Downregulation of cyclin D1 protein expression in human OPM-2/BTZ cells incubated at 0.3 to 3 micromol/L for 48 hrs by Western blot analysis; assay type: functional, cell-based; details: dose 0.3-3 µmol/L
[6] = test system: NCI-H929; experiment: Upregulation of p27 protein expression in human NCI-H929 cells incubated at 0.3 to 3 micromol/L for 48 hrs by Western blot analysis; assay type: functional, cell-based; details: dose 0.3-3 µmol/L
[7] = test system: NCI-H929; experiment: Downregulation of CDK1 protein expression in human NCI-H929 cells incubated at 0.3 to 3 micromol/L for 48 hrs by Western blot analysis; assay type: functional, cell-based; details: dose 0.3-3 µmol/L
Outline: (§1)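 MM.1S and H929 cells given TAS-117 at the indicated doses for 48 h. Protein levels assessed by immunoblot.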

[8] = test system: MM1.S; experiment: Downregulation of E2F1 protein expression in human MM1.S cells incubated at 0.3 to 3 micromol/L for 48 hrs by Western blot analysis; assay type: functional, cell-based; details: dose 0.3-3 µmol/L; outline: as §1
[9] = test system: NCI-H929; experiment: Downregulation of cyclin D1 protein expression in human NCI-H929 cells incubated at 0.3 to 3 micromol/L for 48 hrs by Western blot analysis; assay type: functional, cell-based; details: dose 0.3-3 µmol/L; outline: as §1
[10] = test system: OPM-2/BTZ; experiment: Downregulation of phospho-Rb protein expression in human OPM-2/BTZ cells incubated at 0.3 to 3 micromol/L for 48 hrs by Western blot analysis; assay type: functional, cell-based; details: dose 0.3-3 µmol/L
[11] = test system: OPM-2/BTZ; experiment: Upregulation of p27 protein expression in human OPM-2/BTZ cells incubated at 0.3 to 3 micromol/L for 48 hrs by Western blot analysis; assay type: functional, cell-based; details: dose 0.3-3 µmol/L
[12] = test system: MM1.S; experiment: Synergistic activity against human MM.1S cells assessed as combination index […] in presence of 5 uM UNC1999 for 72 hrs […] at 0.25 uM incubated for 48 hrs by MTT assay; assay type: functional
Outline: (§2)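 Cells were exposed to the EZH2/EZH1 inhibitor (UNC1999 or GSK126) for 72 h in total, with the Akt inhibitor added for the last 48 h. Viability was read by MTS assay relative to untreated control cells, in triplicate. The combination index for each dose pair came from isobologram analysis.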

[13] = test system: MM1.S; experiment: Synergistic activity against human MM.1S cells assessed as combination index […] compound addition at 0.125 uM incubated for 48 hrs by […]; assay type: functional; outline: as §2
[14] = test system: MM1.S; experiment: Synergistic activity against human MM.1S cells assessed as combination index […] at 0.25 uM incubated for 48 hrs by […]; assay type: functional; outline: as §2
[15] = test system: MM1.S; experiment: Synergistic activity against human MM.1S cells assessed as combination index […] at 0.125 uM incubated for 48 hrs by […]; assay type: functional; outline: as §2
[16] = test system: NCI-H929; experiment: Synergistic activity against human NCI-H929 cells assessed as combination index […] in presence of 5 uM GSK126 […] compound addition at 0.125 uM incubated for 48 hrs by […]; assay type: functional; outline: as §2
[17] = test system: NCI-H929; experiment: Synergistic activity against human NCI-H929 cells assessed as combination index […] compound addition at 0.25 uM incubated for 48 hrs by […]; assay type: functional; outline: as §2
[18] = test system: OPM-2/BTZ; experiment: Synergistic activity against human OPM-2/BTZ cells assessed as combination index preincubated in presence of 1.25 uM UNC1999 for 72 hrs followed by compound addition at 2 uM incubated for 48 hrs by MTT assay; assay type: functional
[19] = test system: OPM-2/BTZ; experiment: Synergistic activity against human OPM-2/BTZ cells assessed as combination index preincubated in presence of 1.25 uM GSK126 for 72 hrs followed by compound addition at 0.5 uM incubated for 48 hrs by MTT assay; assay type: functional
[20] = test system: OPM-2/BTZ; experiment: Synergistic activity against human OPM-2/BTZ cells assessed as combination index preincubated in presence of 5 uM GSK126 for 72 hrs followed by compound addition at 0.5 uM incubated for 48 hrs by MTT assay; assay type: functional
[21] = test system: OPM-2; experiment: Synergistic activity against human OPM-2 cells assessed as combination index preincubated in presence of 2.5 uM GSK126 for 72 hrs followed by compound addition at 1.25 uM incubated for 48 hrs by MTT assay; assay type: functional
[22] = test system: OPM-2; experiment: Synergistic activity against human OPM-2 cells assessed as combination index preincubated in presence of 2.5 uM GSK126 for 72 hrs followed by compound addition at 2.5 uM incubated for 48 hrs by MTT assay; assay type: functional
[23] = test system: OPM-2; experiment: Synergistic activity against human OPM-2 cells assessed as combination index preincubated in presence of 5 uM GSK126 for 72 hrs followed by compound addition at 2.5 uM incubated for 48 hrs by MTT assay; assay type: functional
[24] = test system: MM1.S; experiment: Induction of apoptosis in human MM1.S cells assessed as necrotic cells at 2 micromol/L incubated for 12 hrs by annexin V/PI staining based flow cytometry (reference value: 0.17%); assay type: functional; details: dose 2 µmol/L, at 2 µM
[25] = test system: MM1.S; experiment: Induction of apoptosis in human MM1.S cells assessed as late apoptotic cells preincubated in presence of 5 micromol/L UNC1999 for 48 hrs followed by compound addition at 2 micromol/L incubated for 12 hrs by annexin V/PI staining based flow cytometry (reference value: 3.6%); assay type: functional; details: dose 2 µmol/L, at 2 µM
[26] = test system: MM1.S; experiment: Induction of apoptosis in human MM1.S cells assessed as early apoptotic cells preincubated in presence of 5 micromol/L UNC1999 for 48 hrs followed by compound addition at 2 micromol/L incubated for 12 hrs by annexin V/PI staining based flow cytometry (reference value: 8.03%); assay type: functional; details: dose 2 µmol/L, at 2 µM
[27] = test system: NCI-H929; experiment: Upregulation of FOXO3 […] expression in human NCI-H929 cells assessed as enhanced nuclear accumulation at 1 micromol/L after 24 hrs by immunofluorescence staining; assay type: functional, cell-based; details: dose 1.0 µmol/L
[28] = test system: OPM-2; experiment: Synergistic activity against human OPM-2 cells assessed as combination index preincubated in presence of 1.25 uM UNC1999 for 72 hrs followed by compound addition at 1.25 uM incubated for 48 hrs by MTT assay; assay type: functional
[29] = test system: NCI-H929; experiment: Induction of apoptosis in human NCI-H929 cells assessed as early apoptotic cells preincubated in presence of 5 micromol/L UNC1999 for 48 hrs followed by compound addition at 2 micromol/L incubated for 12 hrs by annexin V/PI staining based flow cytometry (reference value: 0.37%); assay type: functional; details: dose 2 µmol/L, at 2 µM

`C[C@]1(O)C[C@@](N)(c2ccc(-c3nc4n(c3-c3ccccc3)COc3ccncc3-4)cc2)C1` [PIFUSERTIB] was tested, and the Activity [1] was “Active”, the Activity [2] was “Active” and the Activity [3] was “Active”. For the same compound, the Activity [4] was “Active”, the Activity [5] was “Active” and the Activity [6] was “Active”. The Activity [7] was “Active”, the Activity [8] was “Active” and the Activity [9] was “Active”. For the same compound, the Activity [10] was “Active”, the Activity [11] was “Active” and the CI [12] was 0.237. For the same compound, the CI [13] was 0.751, the CI [14] was 0.826 and the CI [15] was 0.532. It also gave a CI [16] of 7.124, a CI [17] of 7.428 and a CI [18] of 0.395. For the same compound, the CI [19] was 0.624, the CI [20] was 1.112 and the CI [21] was 1.462. For the same compound, the CI [22] was 2.563, the CI [23] was 2.74 and the Activity [24] was 0.23%. For the same compound, the Activity [25] was 25.3%, the Activity [26] was 40.7% and the Activity [27] was “Active”. For the same compound, the CI [28] was 1.33 and the Activity [29] was 16.1%.
